# AHR activator = activators of human aryl hydrocarbon receptor | P35869 | AHR-responsive luciferase reporter cells, luminescence | activation, % at 5 µM | 2.5% of 320,000 active; in the data active means activation above about 47%;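 further: 0% = vehicle wells and 100% = reference agonist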
# proCasp3 act = activates human procaspase-3 | P42574 | recombinant procaspase-3 D3A, Ac-DEVD-pNA absorbance 405 nm | activation, % at 8.5 µM | 0.11% of 330,000 active;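 active means activation above the mean of all tested compounds plus 3 SD, cut at about 21% in these data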;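 further: 0% = DMSO alone and 100% = DMSO wells spiked with extra 5 µM PC-3 D3A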
# Target sequence (P42574 whole entry D9A/D28A/D175A): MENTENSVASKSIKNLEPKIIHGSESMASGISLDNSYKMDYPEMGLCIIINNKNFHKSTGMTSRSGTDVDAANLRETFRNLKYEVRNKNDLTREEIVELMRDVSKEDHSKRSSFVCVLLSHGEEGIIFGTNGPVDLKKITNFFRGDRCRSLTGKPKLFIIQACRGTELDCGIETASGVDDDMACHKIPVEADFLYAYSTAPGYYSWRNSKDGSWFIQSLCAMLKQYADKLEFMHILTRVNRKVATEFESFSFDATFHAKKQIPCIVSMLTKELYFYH
#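 Technique: 405 nm absorbance of p-nitroaniline, reads at 0 and 120 min; Test system: Procaspase-3 D3A mutant; Incubation: 1 h enzyme-compound preincubation, then 2 h substrate reaction, 25 °C; Repeats: singlicate, each compound tested once; Benchmarks: low control DMSO wells, high control DMSO plus 5 µM PC-3 D3A.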
# procasp7 counter = counter-screen: procaspase-7 (human) activation | P55210 | recombinant procaspase-7, Ac-DEVD-pNA absorbance 405 nm; D23A/D198A/D206A triple mutant, cannot self-cleave; scale: DMSO 0, 5 µM enzyme 100 | activation, % at 8.5 µM | 0.093% of 330,000 active;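 active means percent activation above the screen-wide mean plus 3 SD, cut at about 25% in these data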
# Target sequence (P55210 whole entry D23A/D198A/D206A): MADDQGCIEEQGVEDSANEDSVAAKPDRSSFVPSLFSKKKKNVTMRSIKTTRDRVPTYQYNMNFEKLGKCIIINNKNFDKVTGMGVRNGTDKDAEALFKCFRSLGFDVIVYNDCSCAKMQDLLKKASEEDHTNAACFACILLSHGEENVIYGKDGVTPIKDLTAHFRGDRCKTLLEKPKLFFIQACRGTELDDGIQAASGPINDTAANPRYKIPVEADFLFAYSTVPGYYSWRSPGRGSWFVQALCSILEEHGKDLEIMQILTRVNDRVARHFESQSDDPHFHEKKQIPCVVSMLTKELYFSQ
#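 Replicates: singlicate. Assay system: Procaspase-7 triple mutant (PC-7 D3A). Signal: 405 nm absorbance of p-nitroaniline. Times: 1 h preincubation, 2 h reaction. Buffer or medium: Zinc-free HEPES pH 7.4 with 300 mM NaCl, 0.01% Triton X-100. Also added: DEVD-pNA substrate. Benchmarks: DMSO wells as 0%, DMSO with 5 µM added PC-7 as 100%.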
# PolyA inh = blocks polyadenylation in yeast reporter cells | 0.02% of 300,000 active | S. cerevisiae SKY197-pL101 polyadenylation reporter, beta-gal luminescence; efflux-impaired pdr1/pdr3 knockout yeast; score 100 = 6 SD above DMSO | activity score, % at 12 µM;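 active means lowest replicate activity score at least 50, where 100 means six control SD above control mean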;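 further: yeast exposed to compound for 9 h at 30 °C; higher score means more reporter readthrough which indicates perturbed polyadenylation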
# AHR act cf = confirmation of human aryl hydrocarbon receptor activators | shares compounds with AHR activator | human cells, AHR-responsive luciferase reporter, luminescence | activation, % at 9 µM | 87% of 2,300 active; in the data active means activation above about 49%;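 further: HepG2 hepatoma cells carrying a DRE-driven firefly luciferase reporter; 0% = vehicle wells and 100% = reference agonist wells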
# PXR act counter = activates human PXR in AHR activator counter-screen | shares compounds with AHR activator | activation, % at 11.6 µM | cell-based PXR reporter, luciferase luminescence | 88% of 2,300 active | AID 434939; in the data active means activation above about 11%;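 further: human hepatoma DPX-2 cells expressing full-length human PXR; 0% = DMSO and 100% = reference agonist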
# procasp7 triplic = counter-screen for procaspase-3 activators: activators of human procaspase-7; shares compounds with proCasp3 act; recombinant procaspase-7, Ac-DEVD-pNA absorbance; asp23/198/206-to-Ala mutant, cannot self-cleave; activation, % at 8.5 µM; 210 tested, under 10 active; AID 488941;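 active means mean activation above a set limit taken from an earlier procaspase-7 screen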;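 further: 0% = DMSO wells and 100% = DMSO plus 5 µM procaspase-7 enzyme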
# procasp3 conf = confirmation of human procaspase-3 activators | shares compounds with proCasp3 act | recombinant PC-3 D3A, Ac-DEVD-pNA absorbance 405 nm; 100% is higher-enzyme control | activation, % at 8.5 µM | 10% of 210 active;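 active means mean activation above a set limit carried over from the earlier primary screen, cut at about 22% in these data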
# PC3 dual counter = counter-screen: procaspase-3 (human) activation; activation, % at 8.5 µM; AID 493114; shares compounds with procasp7 counter; 290 tested, under 10 active; recombinant PC-3 D3A, Ac-DEVD-pNA absorbance 405 nm; aspartates 9, 28, 175 changed to alanine; 100% = enzyme control;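 active means mean percent activation across triplicates above a set limit taken from the earlier primary procaspase-3 screen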;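 further: 0% = DMSO wells and 100% = DMSO wells with 5 µM added PC-3 D3A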
# Procasp7 act = confirmation of dual procaspase activators: human procaspase-7 activation. shares compounds with procasp7 counter. recombinant procaspase-7, Ac-DEVD-pNA absorbance 405 nm; D23A/D198A/D206A mutant that cannot self-cleave. activation, % at 8.5 µM. 290 tested, under 10 active;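 active means mean activation above a set limit carried over from the earlier primary screen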;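 further: 0% = DMSO only and 100% = DMSO with added 5 µM PC-7 enzyme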
# Numbers without * were called inactive; / = no result shown. This is a sample that favours compounds with a hit; in the whole collection about 2.6% have one here.
SMILES,AHR activator,proCasp3 act,procasp7 counter,PolyA inh,procasp7 triplic,procasp3 conf,others
COc1cccc(CNc2ccc3c(c2)ncn3C)c1OC,/,/,/,-8,/,/,
Cc1ccc(C2Nc3ccc4ccccc4c3C3=C2C(=O)CC(C)(C)C3)o1 (stereo not given),4,46*,15,-1,18,8,
COc1cccc(NC(=O)N2CCCC2C(=O)NC23CC4CC(CC(C4)C2)C3)c1 (stereo not given),1,7,-7,-7,/,/,
c1ccc(C2=NN(c3ccccc3)C(c3ccco3)C2)cc1 (stereo not given),-3,26*,24,-30,-20,-15,
O=C(Nc1cc(S(=O)(=O)N2CCOCC2)ccc1N1CCOCC1)c1ccccc1F,0,23*,-2,/,2,3,
CC(=O)NNc1nc2ccccc2s1,20,0,10,-7,/,/,
Cc1ccc(SCC(=O)c2c(C)[nH]c3ccccc23)cc1,43,-6,1,-9,/,/,
COc1ccc2cc(C[C@@H]3CC[C@@H](CNC(N)=O)O3)ccc2c1,/,-2,6,/,/,/,
O=C(Nc1nc2ccccc2n1CCN1CCCCC1)c1ccc(Cl)cc1,11,12,-5,24,/,/,
CCOCCCN(C)C1CCN(S(=O)(=O)c2csc(C(N)=O)c2)CC1,1,1,11,17,/,/,
CCOc1ccccc1NC(=O)NNS(=O)(=O)c1cc(OC)ccc1OC,10,0,11,21,/,/,
O=C(N/N=C/c1c[nH]c2ccccc12)c1cc(-c2ccc3ccccc3c2)n[nH]1,145*,9,31*,-18,/,/,AHR act cf=53*;PXR act counter=12*;PC3 dual counter=3;Procasp7 act=-1
Cn1c(=O)c2[nH]c(CN3CCN(Cc4ccccc4)CC3)nc2n(C)c1=O,-3,-3,14,23,/,/,
CC(Sc1nncs1)C(=O)Nc1ccc2c(c1)OCCO2 (stereo not given),2,22*,3,-14,-1,7,
COCCNc1ncnc2c1cnn2Cc1ccccc1Cl,2,23*,1,-9,2,1,
CSc1nc(-c2ccccc2)nc(N2CCCC2)c1C(C)=O,41,5,-2,-27,/,/,
CCN(CC)c1ccc(Nc2nc(-c3cccnc3)cs2)cc1,7,-19,-31,-3,/,/,
Cc1ccc(S(=O)(=O)Nc2ccc(-c3nc4ccc(C)cc4s3)cc2)cc1,20,23*,23,-2,13,13,
CN(C)/C=N/C1=C(C#N)C(c2ccc(Br)cc2)c2ccc3ccccc3c2O1 (stereo not given),20,29*,14,-13,-22,-10,
Cc1ccc(OC(C)C(=O)N(Cc2cccs2)C2CCS(=O)(=O)C2)cc1C (stereo not given),-1,13,6,8,/,/,
Cc1ccc(Cl)cc1Nc1nc(-c2sc(NC(=O)c3cccc(Cl)c3)nc2C)cs1,27,-12,-22,6,/,/,
O=[N+]([O-])c1cccc(C(=Nc2ccccc2)NO)c1,19,1,-1,-11,/,/,
CCOc1ccccc1CN1CCNC(=O)C1CC(=O)NCc1nccn1CC (stereo not given),-1,3,-3,-3,/,/,
Cc1cc2nn(-c3cccc4ccccc34)nc2cc1N,82*,22*,5,-7,5,24*,AHR act cf=110*;PXR act counter=21*
COc1ccc(-c2cc3ccc(O)cc3oc2=O)cc1,0,22*,18,-13,-20,-15,
SMILES,AHR activator,proCasp3 act,procasp7 counter,PolyA inh,procasp7 triplic,procasp3 conf,others
ClCC1CN(Cc2ccccc2Cl)CCO1 (stereo not given),3,2,2,2,/,/,
N=c1c(S(=O)(=O)c2ccccc2)cc2c(=O)n3ccccc3nc2n1C1CCCC1,3,30*,-17,-4,-22,-14,
O=C(CSc1nnnn1-c1ccccc1)Nc1ccc(Cl)cc1,5,27*,13,6,1,4,
CCOc1ccc(-c2c(C(=O)N/N=C/c3ccc(C)s3)nnn2-c2nonc2N)cc1,22,26*,-6,14,-3,-4,
COCCCN1C(=O)c2ccc(C(=O)Nc3ccccc3Cl)cc2C1=O,1,-6,8,5,/,/,
O=S(=O)(NC1CCCCC1)c1ccc(S(=O)(=O)N2CCN3CCCC3C2)cc1 (stereo not given),-1,37*,9,3,3,5,
Oc1c(Br)cc(Br)cc1/C=N/NC(=S)N[C@H]1CC2C=CC1C2 (stereo not given in full),27,23*,19,-43,19,31*,
CCCCn1c(N)c(N(CC)C(=O)c2cccc(S(=O)(=O)N3CCN(C)CC3)c2)c(=O)[nH]c1=O,-2,24*,6,11,4,7,
COc1ccccc1[C@@H]1C(c2cccc(C)c2)=NN(c2ccccc2)[C@H]1C(=O)N1CCOC1=O,2,24*,18,21,-22,-15,
Cc1ccc(NC(=O)CN2CCC(C(=O)c3ccc(F)cc3)CC2)cc1,2,38*,8,10,2,5,
Cc1nc2cnccc2n1C,3,0,9,2,/,/,
COc1ccc(C2CC(c3ccc(Cl)cc3)=NN2c2ccc(S(N)(=O)=O)cc2)cc1 (stereo not given),/,33*,8,/,-23,-12,
CC(=O)c1c(C)[nH]c(C(=O)OCC(=O)N2c3ccccc3NC(=O)C2(C)C)c1C,9,30*,24,-10,1,5,
Cc1cccc(N2CCN(S(=O)(=O)c3c(C)[nH]c(C)c3C(=O)N3CCCC3)CC2C)c1 (stereo not given),3,9,9,6,/,/,
